Results gathered from unrelated publications.
Plasmepsin II: Plasmepsin II (Plasmodium falciparum, UniProt P46925)
HTR7: 5-hydroxytryptamine receptor 7 (HTR7, Homo sapiens, UniProt P34969)
HTR6: 5-hydroxytryptamine receptor 6 (HTR6, Homo sapiens, UniProt P50406)
SCN5A: Sodium channel protein type 5 subunit alpha (SCN5A, Homo sapiens, UniProt Q14524)
SIRT6: NAD-dependent protein deacylase sirtuin-6 (SIRT6, Homo sapiens, UniProt Q8N6T7)
CCR5: C-C chemokine receptor type 5 (CCR5, Homo sapiens, UniProt P51681)
Adra1a: Alpha-1A adrenergic receptor (Adra1a, Rattus norvegicus, UniProt P43140)

Structure (SMILES)	target	test	system	conditions	inhibition
O=[N+]([O-])c1ccc(N2CCCN(CCC(O)c3csc4ccc(F)cc34)CC2)c(C(F)(F)F)c1 (centres unmarked)	Plasmepsin II	enzyme activity, inhibitor		5 µM	8%
O=C(c1ccc(Cl)cc1)N(Cc1ccccc1)C1CCCCC1	HTR7	ligand displacement, radioligand		10 µM	19.2%
N#Cc1cc(Cn2c(N3CCCC3)nc3ccccc32)ccc1F	HTR6	ligand displacement		10 µM	6.5%
N=c1n(CCN2CCCCC2)c2ccccc2n1CC(O)c1cccc(Br)c1 (centres unmarked)	SCN5A	ion current, inhibitor, patch clamp	CHO	10 µM	66%
Ic1cccc2cnccc12	Protein mono-ADP-ribosyltransferase PARP14 (PARP14, Homo sapiens, UniProt Q460N5)	enzyme activity, inhibitor		10 µM	7%
Cc1cccc(CONC(=O)c2ccc(C(N)=O)cc2)c1	SIRT6	enzyme activity, inhibitor, fluorescence		100 µM	84%
CCN(Cc1ccccc1C(F)(F)F)C(=O)C1CCN(S(=O)(=O)c2ccc3[nH]ncc3c2)CC1	Platelet-activating factor receptor (PTAFR, Homo sapiens, UniProt P25105)	ligand displacement, radioligand		10 µM	7%
CSSc1ccccc1C(=O)O	Cathepsin B (CTSB, Homo sapiens, UniProt P07858)	enzyme activity, inhibitor, fluorescence		20 µM	100%
CC/C(=N\NC(=O)NCc1cccc(O)c1)c1ccc(O)c(C)c1O	[Pyruvate dehydrogenase (acetyl-transferring)] kinase isozyme 4, mitochondrial (PDK4, Homo sapiens, UniProt Q16654)	enzyme activity, inhibitor		0.1 µM	-2.1%
CCCCCCCCCCCCNC(=S)NCCCC[C@H](NS(C)(=O)=O)C(=O)N[C@@H](C)C(=O)N[C@@H](CCCNC(=N)N)C(N)=O	SIRT6	enzyme activity, inhibitor		10 µM	30%
C/C(=C\C(=O)OCCCCCCCCC(=O)O)C[C@@H]1OC[C@H](C[C@@H]2O[C@H]2[C@@H](C)[C@H](C)O)[C@@H](O)[C@H]1O	CCR5	calcium signal, antagonist	U87/CD4/CCR5	0.8 µM	52%
COc1cccc(Sc2ccc(CONC(=O)c3ccc(C(N)=O)cc3)cc2C(F)(F)F)c1	SIRT6	enzyme activity, inhibitor, fluorescence		100 µM	100%
O=C(c1ccc(F)cc1)N(Cc1ccccc1)C1CCCCC1	Adra1a	cell-free assay		10 µM	-1%
OCc1cc(C(O)CNCCCCCCOCCCCc2ccccc2)ccc1O (centres unmarked)	CCR5	calcium signal, antagonist	U87/CD4/CCR5	100 µM	60%
CN(C)C1CCN(CC#Cc2nn(C3CCCC3)c3nc(NCc4ccccc4)ncc23)C1 (centres unmarked)	Mitogen-activated protein kinase 13 (MAPK13, Homo sapiens, UniProt O15264)	enzyme activity, inhibitor, FRET		0.1 µM	1%
CCN(CC)CCNC(=O)C1CCN(c2ccc3nnc(-c4cccc(C)c4)n3n2)CC1	SCN5A	ion current, inhibitor, patch clamp	CHO	10 µM	9.9%

Structure (SMILES)	target	test	system	conditions	inhibition
COc1ccccc1CONC(=O)c1ccc(C(N)=O)cc1	SIRT6	enzyme activity, inhibitor, fluorescence		100 µM	60.5%
O=[N+]([O-])c1ccc(N2CCC(NCCC(O)c3ccc(F)c4ccccc34)CC2)c(C(F)(F)F)c1 (centres unmarked)	Plasmepsin II	enzyme activity, inhibitor		5 µM	9%
NC(=O)c1ccc(C(=O)NOCc2ccc(-n3cccn3)cc2)cc1	SIRT6	enzyme activity, inhibitor, fluorescence		100 µM	91.8%
CCCCCCOc1c(OC)cc2c3c1-c1cc4c(cc1CC3N(C)CC2c1ccccc1)OCO4 (centres unmarked)	HTR7	ligand displacement, radioligand		10 µM	-14.6%
NC(=O)c1ccc(C(=O)NOCc2ccc(Sc3cc(Cl)cc(Cl)c3)c(C(F)(F)F)c2)cc1	SIRT6	enzyme activity, inhibitor, fluorescence		100 µM	100%
CNC(=O)c1cc2c(Oc3ccc(NC(=O)C4(C(=O)Nc5ccc(F)cc5)CC4)cc3)ccnc2cc1OC	Angiopoietin-1 receptor (TEK, Homo sapiens, UniProt Q02763, R849W)	enzyme activity, inhibitor, radiometric		1 µM	99%
NC(=S)c1ccc(C(=O)NOCc2ccc(C(F)(F)F)cc2)cc1	SIRT6	enzyme activity, inhibitor, fluorescence		100 µM	89.2%
O=C(NC1CCC1)[C@H](Cc1c[nH]c2ccccc12)NC(=O)[C@H](CCCCNC(=S)NCCc1nnn[nH]1)NS(=O)(=O)c1cccc(F)c1	SIRT6	enzyme activity, inhibitor		10 µM	6%
NC(=O)c1ccc(C(=O)NOCc2ccc3sc4ccccc4c3c2)cc1	SIRT6	enzyme activity, inhibitor, fluorescence		100 µM	96.2%
O=[N+]([O-])c1ccc(N2CCC(NCCC(O)c3csc4ccc(F)cc34)CC2)c(C(F)(F)F)c1 (centres unmarked)	Plasmepsin II	enzyme activity, inhibitor		5 µM	0%
C=CCC1(/C=C(\C)C=C)SC(=O)C(CC)=C1O (racemic)	Nicotinamide N-methyltransferase (NNMT, Homo sapiens, UniProt P40261)	enzyme activity, inhibitor		10 µM	~35%
CN(Cc1ccc(NC(=O)C2=Cc3cc(-c4ccc(OCCCCCO)cc4)ccc3CCC2)cc1)C1CCOCC1	C-C chemokine receptor type 2 (CCR2, Homo sapiens, UniProt P41597)	ligand displacement, radioligand		1 µM, cell membranes	53%
CC(C)(C)c1ccc(CONC(=O)c2ccc(C(N)=O)cc2)cc1	SIRT6	enzyme activity, inhibitor, fluorescence		100 µM	95.1%
O=C(Nc1ccc(S(=O)(=O)N2CCC(Cl)CC2)cc1)c1ccc([N+](=O)[O-])o1	Adra1a	ligand displacement, radioligand		10 µM	19%
Cc1cnc(C(=O)NCCNC(=O)Cn2[nH]c(=O)c3ccccc3c2=O)cn1	Poly [ADP-ribose] polymerase 2 (PARP2, Homo sapiens, UniProt Q9UGN5)	enzyme activity, inhibitor		0.5 µM	~50%
Nc1ccc(-c2ccncc2)cc1NC(=O)N1CCCC1	HTR6	ligand displacement, radioligand		10 µM	16%
